# Screening results as filed in PubChem BioAssay.
# FLuc act counter: firefly luciferase counter-screen for stimulation assays; activation factor at 10 µM; ATPlite luciferase biochemical, luminescence, 10 min; 0 = ATP-free wells, 1 = DMSO control; P08659; 200,000 tested, under 10 active;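 active = luciferase activation factor, scaled between plate controls, of at least 2 with compound at 10 µM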
# Target sequence (P08659 whole entry, looked up): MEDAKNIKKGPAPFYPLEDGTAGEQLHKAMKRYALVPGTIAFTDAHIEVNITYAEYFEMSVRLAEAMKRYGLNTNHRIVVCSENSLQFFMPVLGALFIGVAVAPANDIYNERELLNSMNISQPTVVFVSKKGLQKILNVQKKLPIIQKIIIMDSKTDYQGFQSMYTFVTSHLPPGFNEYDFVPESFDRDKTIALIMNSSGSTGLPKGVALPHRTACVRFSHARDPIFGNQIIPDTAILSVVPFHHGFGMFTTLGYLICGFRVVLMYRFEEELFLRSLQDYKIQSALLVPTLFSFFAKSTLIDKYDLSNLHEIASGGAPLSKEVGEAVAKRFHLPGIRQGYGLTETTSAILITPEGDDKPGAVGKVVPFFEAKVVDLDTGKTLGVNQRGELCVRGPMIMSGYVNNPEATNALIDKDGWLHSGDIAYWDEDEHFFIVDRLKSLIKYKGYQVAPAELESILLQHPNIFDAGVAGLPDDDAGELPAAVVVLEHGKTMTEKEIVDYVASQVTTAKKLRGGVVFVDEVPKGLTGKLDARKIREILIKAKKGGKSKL
#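 Assay system: Luciferase/luciferin detection reagent, cell-free biochemical luciferase assay / Also added: ATP substrate / Schedule: 10 min at ambient temperature / Measured by: luminescence measurement of luciferase light output / Benchmarks: low control with PBS replacing ATP, high control enzyme plus ATP without compound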
# Wee1 stabilizer: inhibitors of human Wee1 degradation. P30291. HeLa Luc-Wee1K328M stability, luciferase luminescence; 100% = proteasome inhibitor MG132 effect. reporter increase, % at 5 µM. 220,000 compounds, 1.2% hits. AID 1321;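 active = activation above the mean of all tested compounds plus 3 SD, set per screening run, cut at about 8.8% in these data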;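 also: cells exposed to compound for 20 h before luminescence read; 0% = DMSO alone and 100% = MG132 at 30 µM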
# PPC-1+TRAIL kill: compounds killing PPC-1 cancer cells with TRAIL present (potentiator screen, no TRAIL-free arm) | 220,000 compounds, 0.41% hits | AID 1443 | PPC-1 cells + TRAIL, ATPLite viability luminescence | cell killing (% activity), % at 4 µM or 5 µM;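 active = cell killing above 50% in the first pass at 4 µM, then a duplicate retest at 5 µM averaging 50% or more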;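 also: plate controls were cells with TRAIL plus DMSO for no effect and medium-only wells lacking cells for full effect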
# C8 TRAIL sens: caspase-8 TRAIL sensitization; inhibition (viability loss, TRAIL sensitization), % at 10 µM; NB7+C8 cells + TRAIL, ATPlite viability luminescence; AID 624354; 360,000 compounds, 1% hits;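 active = compounds causing at least 50% loss of cell viability in the single-dose screen, relative to plate controls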
# FLuc inhib CS: Photinus pyralis luciferase inhibition counter-screen | P08659 | ATPLite firefly luciferase biochemical luminescence, 10 min | inhibition, % at 10 µM | 200,000 compounds, 1.5% hits | AID 1006;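 active = inhibition above about 50% when tested at 10 µM, limit read from the data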
# PKD1 inh: PKD1 (human) kinase inhibition; Q15139; PKD1 kinase fluorescence polarization assay; inhibition, % (concentration not given with the values); 200,000 compounds, 0.056% hits; in the data active = inhibition above about 50%
# * = called active by the depositor; / = no result shown. In the library only some 2.2% were active in any assay of this set; here they are far more common.
SMILES,FLuc act counter,Wee1 stabilizer,PPC-1+TRAIL kill,C8 TRAIL sens,FLuc inhib CS,PKD1 inh
O=C(c1ccccc1)N1CCN(Cc2ccc3c(c2)OCO3)CC1,/,/,/,-18,/,/
CCOC(=O)c1sc(NC(=O)Nc2ccccc2)cc1C,0.2,2,60*,73*,84*,3
Cc1c(NC(=O)COC(=O)c2cc(-c3ccc(-c4ccccc4)cc3)nc3ccccc23)c(=O)n(-c2ccccc2)n1C,0.2,2,81*,87*,85*,0
CC1CN(c2ccc(Cl)cc2[N+](=O)[O-])CCN1S(C)(=O)=O (configuration not stated),1.1,6,9,5,-5,-5
CCn1c(COc2ccccc2C)nnc1SCC(=O)CC(=O)Nc1ccccc1,1,12*,5,-2,-4,-3
CCC(NC(=O)CCc1nnc(-c2cc(C)on2)o1)C12CC3CC(CC(C3)C1)C2 (configuration not stated),/,/,/,-6,/,/
O=C(CCN1CCOCC1)Nc1ccc(Cl)cc1,/,/,/,13,/,/
COCCOC(=O)N/C=C\c1nc2ccccc2c(=O)[nH]1,1,5,-6,4,1,2
Cn1c(O)c(/C=C2\C=NN=C2c2ccccc2)sc1=S,/,9.6*,8,4,/,/
CN(C)CCNCCCOc1ccccc1-c1ccccc1,1,-1,8,/,-2,-1
CC(=O)Oc1ccc(/C=N\NC(=O)c2cc3c(ccc4ccccc43)o2)cc1,/,/,/,64*,/,/
O=C(O)c1cc(-c2ccc3c(c2)OCCO3)n[nH]1,0.6,0,18,10,40,-4
CSc1ccc(S(=O)(=O)Nc2c(C)n(C)n(-c3ccccc3)c2=O)cc1,/,/,/,-4,/,/
Cc1c(/C=C/C(=O)c2ccc(C(C)C)cc2)cnn1C,0.4,1,6,21,58*,2
CN(CCNC(=O)CN1C(=O)CSc2ccc(S(=O)(=O)N3CCCC3)cc21)Cc1ccccc1,1.1,10*,11,-4,-5,-5
ClCC(CNCc1ccccc1)c1ccccc1 (configuration not stated),/,/,/,-11,/,/
COc1ccc(N2Cc3ccccc3C2=O)cc1,/,/,/,67*,/,/
COCCNC(=O)c1c[nH]c2ccc(S(=O)(=O)N3CCc4ccccc43)cc2c1=O,1.1,-2,43,71*,-8,-4
O=C(COc1ccc(Cl)cc1Cl)Nc1ccccc1F,/,/,/,58*,/,/
COC(=O)CSc1ncnc2c1sc1nc3c(cc12)COC(C)(C)C3,0.9,4,48,73*,12,2
C#CCSc1nnc(-c2ccc(O)cc2)o1,0.9,-1,25,2,12,1
COc1ccc(C(C)=O)cc1COC(=O)c1cnc(Cl)c(Cl)c1,1.1,2,8,7,-6,-4
Cc1cc(-c2ccccc2)nc(N/N=C/c2ccc(O)cc2)n1,/,/,/,77*,/,/
O=C(NCCN1CCN(C(=O)c2ccc(F)cc2)CC1)c1ccc(F)cc1,/,/,/,18,/,/
S=c1nc2[nH]c3ccccc3c2n[nH]1,/,/,/,-6,/,/
SMILES,FLuc act counter,Wee1 stabilizer,PPC-1+TRAIL kill,C8 TRAIL sens,FLuc inhib CS,PKD1 inh
C/C(=N\NC(=O)c1ccc(Cl)cc1)c1ccccn1,/,/,/,51*,/,/
O=C(Cc1ccccc1[N+](=O)[O-])NCc1ccc(Cl)cc1Cl,0.4,9.4*,38,27,59*,0
Cc1cc(NC(=O)CSCC(=O)N(C)Cc2cccc(Cl)c2)no1,/,/,/,15,/,/
CC(C)n1c(=S)[nH]c2cc(Cl)ccc21,/,11*,10,-6,/,/
COc1cc(OC)c(C(=O)O/N=C(\N)c2ccccc2)cc1OC,/,/,/,-3,/,/
O=C(CCS(=O)(=O)c1ccc(Br)s1)Nc1ccccc1Br,1,-3,26,-22,-4,7
